In publication PMC4706799 (Cancer prevention research (Philadelphia, Pa.), 2015):
Values joined by “and” are separate entries in the source; they are usually repeats but may differ in a detail not shown here. Equal values may be shown once.

Experiments:
886LN = experiment: SRB growth inhibition assay, 886LN; format: cell-based; conditions: 72 h
Method in brief: (§1)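 SCCHN lines were kept in DMEM/F12 (1:1) with 10% heat-inactivated FBS at 37 °C and 5% CO2; MSK-Leuk1 was kept in keratinocyte basal medium. Cells were seeded in 96-well plates, incubated overnight, then exposed for 72 h to a range of test-compound concentrations (DMSO stock diluted in RPMI, final DMSO <0.1%). Growth inhibition was read by sulforhodamine B staining, and IC50 was calculated by software.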

Tu212 = experiment: SRB growth inhibition assay, Tu212; format: cell-based
Method in brief: as §1

Tu177 = experiment: SRB growth inhibition assay, Tu177; format: cell-based
Method in brief: as §1

Tu686 = experiment: SRB growth inhibition assay, Tu686; format: cell-based
Method in brief: as §1

SQCCY1 = experiment: SRB growth inhibition assay, SQCCY1; format: cell-based
Method in brief: as §1

MSK-Leuk1 = experiment: SRB growth inhibition assay, MSK-Leuk1; format: cell-based; conditions: 72 h
Method in brief: as §1

JHU022 = experiment: SRB growth inhibition assay, JHU022; format: cell-based
Method in brief: as §1

PCI-13 = experiment: SRB growth inhibition assay, PCI-13; format: cell-based
Method in brief: as §1

UM-22B = experiment: SRB growth inhibition assay, UM-22B; format: cell-based; conditions: 72 h
Method in brief: as §1

[1] = test system: premalignant (MSK-LEUK1) and malignant SCCHN cell lines; experiment: SRB growth inhibition assay, cell line panel; format: cell-based; conditions: 72 h, read-out: IC50 values, range over the cell lines
Method in brief: as §1

SCCHN cell lines = experiment: Annexin V-PE staining for apoptosis; format: cell-based; conditions: for concentration sufficient to induce ~80% apoptosis: by 48 h, annexin V-PE
[2] = Pharmacokinetic study, plasma LC/MS/MS; format: in vivo, A/J mice
Tu686 SCCHN xenografts = experiment: Nude mouse xenograft model; format: in vivo, nude mice; conditions: for effect on tumor volume: 50 mg/kg i.p., once/day, five days/week, 17 days
EGFR = experiment: Western blot, pEGFR and EGFR; format: cell-based; conditions: Tu212, Tu686, MSK-LEUK1
AKT = experiment: Western blot, pAKT and AKT; format: cell-based; conditions: Tu212, Tu686, MSK-LEUK1
EGFR mRNA = experiment: Real-time qPCR, EGFR mRNA; format: cell-based; conditions: Tu212 and Tu686
AKT mRNA = experiment: Real-time qPCR, AKT mRNA; format: cell-based; conditions: Tu212 and Tu686
[3] = cited from earlier work
MSK cell line = experiment: Annexin V-PE staining for apoptosis, MSK; format: cell-based; conditions: 24 h treatment
Method in brief: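 MSK-Leuk1 premalignant cells, grown in keratinocyte basal medium, were seeded in 6-cm plates to 40–50% confluency. They were treated for 24 h with test compound at doses chosen per cell line (DMSO stock diluted in RPMI, final DMSO <0.1%). Cells were trypsinized, washed in cold PBS, stained with annexin V-PE plus 7-AAD for 15 min at room temperature, and read by flow cytometry. Three independent experiments; mean ± SD; paired two-tailed t-test versus untreated control.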

[4] = Body weight and organ toxicity in xenograft study; format: in vivo; conditions: 50 mg/kg i.p., 17 days
PARP = experiment: Western blot for PARP cleavage; format: cell-based; conditions: Tu212, Tu686, MSK-LEUK1, 24 h
Method in brief: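 Tu212, Tu686 and MSK-Leuk1 cells were treated with test compound at indicated doses for 24 h. Whole-cell lysates (20 µg protein) were run on 8–12% SDS-PAGE and transferred to PVDF. Blots were probed with a PARP antibody recognising both full-length and cleaved forms, with β-actin or GAPDH as loading control, and detected by enhanced chemiluminescence.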

cytochrome c = experiment: Cytochrome c release in the cytoplasm; format: cell-based; conditions: Tu212 cells
Method in brief: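 Tu212 cells were treated with test compound. Cytosolic and mitochondrial fractions were separated and immunoblotted for cytochrome c, with ERK as cytoplasmic control and Cox4 as mitochondrial control. Equal protein (20 µg) was run on 8–12% SDS-PAGE, transferred to PVDF and detected by enhanced chemiluminescence. Blots shown represent three independent experiments.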

Bcl-2 = experiment: Western blot, Bcl-2 expression; format: cell-based; conditions: Tu212 and Tu686, 24 h
Method in brief: (§2)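 Tu212 and Tu686 cells were treated with test compound at indicated doses for 24 h. Whole-cell lysates were immunoblotted for Bcl-2 family proteins (Bcl-2, Bcl-xL, Mcl-1, Bid, Bim, PUMA, NOXA), using 20 µg protein per lane on 8–12% SDS-PAGE and PVDF transfer. β-Actin or GAPDH served as loading control; detection was by enhanced chemiluminescence.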

Bid = experiment: Western blot, Bid expression; format: cell-based; conditions: Tu212 and Tu686, 24 h
Method in brief: as §2

Bim = experiment: Western blot, Bim expression; format: cell-based; conditions: Tu212 and Tu686, 24 h
Method in brief: as §2

Bcl-xL = experiment: Western blot, Bcl-xL expression; format: cell-based; conditions: Tu212 and Tu686, 24 h
Method in brief: as §2

Mcl-1 = experiment: Western blot, Mcl-1 expression; format: cell-based; conditions: Tu212 and Tu686, 24 h
Method in brief: as §2

Bcl-2 mRNA = experiment: Real-time qPCR, Bcl-2 mRNA; format: cell-based; conditions: Tu212 and Tu686
Method in brief: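 Tu212 and Tu686 cells were treated with test compound at 1 µM and 2 µM (T1) or 2 µM and 3 µM (T2), respectively. Total RNA was column-extracted, and 2 µg was reverse transcribed to cDNA. Bcl-2 mRNA was quantified by SYBR Green real-time qPCR and compared with the corresponding untreated control.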

[5] = test system: mTOR pathway (S6 and 4EBP1); experiment: Western blot, mTOR pathway readouts; format: cell-based; conditions: Tu212, Tu686, MSK-LEUK1
Method in brief: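 Tu212, Tu686 and MSK-Leuk1 cells were treated with different doses of test compound. Whole-cell lysates (20 µg protein, 8–12% SDS-PAGE, PVDF) were immunoblotted for p-mTOR, p-S6, S6, p-4EBP1 and 4EBP1, with β-actin or GAPDH loading control and chemiluminescent detection. Blots shown represent three independent experiments.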

FOXO1 and 3 = experiment: Western blot, FOXO phosphorylation; format: cell-based; conditions: Tu686 cells, multiple sites
Method in brief: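 Tu686 cells were exposed to test compound, and whole-cell lysates were probed by Western blot for phospho-FOXO1a and phospho-FOXO3a. Equal protein (20 µg) was separated on 8–12% SDS-PAGE and blotted to PVDF, with β-actin or GAPDH as loading control and enhanced chemiluminescence detection. Blots shown represent three independent experiments.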

[6] = cited from earlier work; remark: listed apart in the source
[7] = cited from earlier work; remark: listed apart in the source
[8] = female, A/J, mouse, plasma, po, 200 mg/kg

## COc1cc(/C=C/C(=O)CC(=O)/C=C/c2ccc(O)c(OC)c2)ccc1O [curcumin, reference compound]
886LN
  IC50: 17.4 µM
Tu212; TU212, 72 h
  IC50: 6.97 µM
Tu177; 72 h
  IC50: 5.25 µM
Tu686; Tu 686, 72 h
  IC50: 6.7 µM
SQCCY1; 72 h
  IC50: 12.6 µM
MSK-Leuk1
  IC50: 6.81 µM
JHU022; 72 h
  IC50: 4.53 µM
PCI-13; 72 h
  IC50: 5.73 µM
UM-22B
  IC50: 7.76 µM
[1]
  IC50: 4.53 to 17.4 µM
SCCHN cell lines
  concentration sufficient to induce ~80% apoptosis: 10 to 15 µM
[2]; [8]
  AUC(0-inf): 131 ng·h/mL
  Cmax: 55.6 ng/mL
  Tmax: 0.25 h
  half-life: 7.7 h
Tu686 SCCHN xenografts
  effect on tumor volume: had no effect
Tu686 SCCHN xenografts; 150 mg/kg, earlier study, data not shown
  efficacy in xenograft study: did not find any efficacy
EGFR
  phosphorylation of EGFR: inhibited the phosphorylation
  total EGFR protein: inhibited
AKT
  phosphorylation of AKT: inhibited the phosphorylation
  total AKT protein: inhibited
EGFR mRNA
  mRNA expression of EGFR: strongly inhibited the mRNA expression
AKT mRNA
  mRNA expression of AKT: strongly inhibited the mRNA expression
[3]
  oral bioavailability: ~ 1%

## COc1cc(/C=C/C(=O)/C=C/c2cc(OC)c(O)c(OC)c2)cc(OC)c1O [FLLL12]
886LN; 886LN, SRB assay
  IC50: 0.72 µM
Tu212; Tu212, 72 h, SRB assay
  IC50: 0.46 µM
Tu177; Tu177, 72 h, SRB assay
  IC50: 0.45 µM
Tu686; Tu686, 72 h, SRB assay
  IC50: 0.68 µM
SQCCY1; SQCCY1, 72 h, SRB assay
  IC50: 1.55 µM
MSK-Leuk1; MSK-Leuk1 (premalignant), SRB assay
  IC50: 0.35 µM
JHU022; JHU022, 72 h, SRB assay
  IC50: 0.77 µM
PCI-13; PCI-13, 72 h, SRB assay
  IC50: 0.35 µM
UM-22B; UM-22B, SRB assay
  IC50: 0.57 µM
SCCHN cell lines; SCCHN cell lines
  fold more potent than curcumin in inducing apoptosis: 5–10 fold
SCCHN cell lines
  concentration sufficient to induce ~80% apoptosis: 1 to 3 µM
MSK cell line
  apoptosis: more than 80%
[2]; 200 mg/kg oral
  AUC (0-∞): 418.5 ng·h/mL
  AUC, fold greater than curcumin: 3–4 fold
  Cmax, fold greater than curcumin: 4.3 fold and ~ 4.0 fold and 3–4 fold
  terminal elimination half-life (t½): 4.8 h
[2]; 200 mg/kg oral, DMSO/0.5% CMC, plasma
  Tmax: 0.5 h
[2]; 200 mg/kg oral, plasma
  Cmax: 241.5 ng/mL
Tu686 SCCHN xenografts
  effect on tumor volume: significantly reduced tumor volume
[4]
  toxicity (H&E of major organs, body weight): without inducing any notable toxicity
PARP
  cleavage of PARP: markedly induced the cleavage of PARP
Cytochrome c
  release of cytochrome c in the cytoplasm: caused release of cytochrome c
Bcl-2
  expression of Bcl-2 protein: inhibited
Bid
  expression of Bid (full length): inhibited
Bim
  expression of Bim: increased
Bcl-xL
  expression of Bcl-xL: remained mostly unchanged
Mcl-1
  expression of Mcl-1: remained mostly unchanged
Bcl-2 mRNA
  expression of Bcl-2 mRNA: increased rather than decreased
EGFR
  phosphorylation of EGFR: inhibited the phosphorylation
  total EGFR protein: inhibited
AKT
  phosphorylation of AKT: inhibited the phosphorylation
  total AKT protein: inhibited
EGFR mRNA
  mRNA expression of EGFR: strongly inhibited the mRNA expression
AKT mRNA
  mRNA expression of AKT: strongly inhibited the mRNA expression
[5]
  phosphorylation of S6 and 4EBP1: strongly inhibited phosphorylation
FOXO1 and 3
  phosphorylation of FOXO1 and 3: strongly inhibited the phosphorylation

## COc1cc(/C=C/C(=O)C(=Cc2ccc(F)c(F)c2)C(=O)/C=C/c2ccc(O)c(OC)c2)ccc1O [CDF]
[6]
  accumulation in pancreatic tissue, fold higher than curcumin: 10.6 fold
  systemic drug level, fold greater than curcumin: 2.7 fold

## O=C1/C(=C/c2ccccn2)CNC/C1=C\c1ccccn1 [compound 31]
[7]
  fold better anti-cancer efficacy than natural curcumin in vitro: ~ 10 fold

## O=C1/C(=C/c2ccccc2F)CNC/C1=C\c1ccccc1F [EF24]
[7]
  fold better anti-cancer efficacy than natural curcumin in vitro: ~ 10 fold

## CN1C/C(=C\c2ccccn2)C(=O)/C(=C/c2ccccn2)C1 [UBS109]
[7]
  fold better anti-cancer efficacy than natural curcumin in vitro: ~ 10 fold
